Laboratory results published in ChEMBL document CHEMBL3421606, “Organoselenocyanates and symmetrical diselenides redox modulators: Design, synthesis and biological evaluation” (Eur J Med Chem, 2015).

What was measured:
HepG2 = test: Cytotoxicity against human HepG2 cells after 48 hrs by MTT assay; type: functional, cell-based
How it was run: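 HepG2 grown in DMEM with 10% calf serum at 37 °C. Seeded at 50,000 cells/mL, grown 2 days, then serial compound dilutions added for 48 h at 37 °C, 10% CO2. MTT at 0.5 mg/mL final for 2 h; formazan dissolved in DMSO and read at 590 nm. IC50 = concentration giving 50% of untreated-control absorbance, from dose-response curves, mean of two parallel experiments. 5-FU as reference.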

[1] = Antioxidant activity assessed as DPPH free radical scavenging activity after 30 mins by spectrophotometry; type: physicochemical; conditions: 0.5 h
How it was run: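 Compounds in methanol at 1 mg/ml. 200 µL added to 0.4 ml of 0.1 mM DPPH in methanol. Kept 30 min in the dark, then absorbance read at 517 nm against a blank (methanol, no DPPH). Scavenging % = (A blank − A sample)/A blank x 100. Ascorbic acid and ebselen served as reference antioxidants.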

[2] = Antioxidant activity assessed as glutathione peroxidase like activity after 3 mins by spectrophotometry; type: physicochemical; conditions: 0.05 h
How it was run: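 NADPH-glutathione reductase coupled assay in 50 mM phosphate buffer with 0.1% Triton X-100, plus glutathione, glutathione reductase and NADPH. Compound at 41 µM; reaction started with 0.8 mM H2O2. A340 recorded over 3 min to give ΔA/min, background-corrected for H2O2+GSH and for compound colour. Ebselen 41 µM as reference.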

[3] = Antioxidant activity assessed as bleomycin-Fe2+-induced DNA degradation after 1 hr by spectrophotometry; type: physicochemical
How it was run: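 Mix of calf thymus DNA 0.5 mg/ml, bleomycin sulfate 0.05 mg/ml, MgCl2 5 mM, FeCl3 and test compound 2 mM, held 1 h at 37 °C. Stopped with EDTA, then 1% TBA and 25% HCl added, heated 80 °C 30 min. Cooled and centrifuged; TBA-reactive substances read at 532 nm as MDA equivalents. Ascorbic acid as reference. Means of 3 replicates.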

Staphylococcus aureus [4] = test: Antimicrobial activity against Staphylococcus aureus assessed as diameter of inhibition zone after 2 days by agar diffusion assay; type: functional
How it was run: (§1)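 Agar well/disc diffusion. 100 µL of suspension, 1x10^8 CFU/mL bacteria on nutrient agar or 1x10^4 spores/mL C. albicans on potato dextrose agar. 6 mm paper discs soaked with 20 µl of 1 mg/ml compound (20 µg per disc), incubated at 30°C. Inhibition zone diameter (mm) read after 1 and 2 days. Ampicillin (bacteria) and clotrimazole (fungus) controls at the same concentration.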

Staphylococcus aureus [5] = test: Antimicrobial activity against Staphylococcus aureus assessed as diameter of inhibition zone after 2 days by agar diffusion assay relative to ampicillin; type: functional; set-up: concentration or dose not given beside the values
How it was run: (§2)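 Agar diffusion with 6 mm discs carrying 20 µL of 1 mg/ml compound on nutrient agar seeded with 1x10^8 CFU/mL bacteria, incubated at 30°C. Ampicillin run the same way at the same concentration. % activity index = inhibition zone of compound / inhibition zone of ampicillin x 100.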

Candida albicans = test: Antimicrobial activity against Candida albicans assessed as diameter of inhibition zone after 1 day by agar diffusion assay; type: functional; how it was run: as §1
Escherichia coli [6] = test: Antimicrobial activity against Escherichia coli assessed as diameter of inhibition zone after 2 days by agar diffusion assay; type: functional; how it was run: as §1
Escherichia coli [7] = test: Antimicrobial activity against Escherichia coli assessed as diameter of inhibition zone after 2 days by agar diffusion assay relative to ampicillin; type: functional; how it was run: as §2
[8] = Homo sapiens, HepG2, 48 h, read-out: IC50

SMILES: N#C[Se]c1ccc(-n2[se]c3ccccc3c2=O)cc1
- IC50 (HepG2; [8]): 64 µM
- Activity [1]: Active
- Activity [2]: Not Active
- OD [3]: 0.09

SMILES: CC(C)C(C(=O)NC(C)(C)C)N(CCc1c[nH]c2ccccc12)C(=O)c1ccccc1[Se][Se]c1ccccc1C(=O)N(CCc1c[nH]c2ccccc12)C(C(=O)NC(C)(C)C)C(C)C (stereo not drawn)
- IC50 (HepG2; [8]): 45 µM
- Activity [1]: Not Active
- Activity [2]: Active
- OD [3]: 0.07

SMILES: Cc1ccc(C(C(=O)NC(C)(C)C)N(CCc2c[nH]c3ccccc23)C(=O)c2ccccc2[Se][Se]c2ccccc2C(=O)N(CCc2c[nH]c3ccccc23)C(C(=O)NC(C)(C)C)c2ccc(C)cc2)cc1 (stereo not drawn)
- IC50 (HepG2; hepg2): Not Active
- Activity [1]: Not Active
- Activity [2]: Active
- OD [3]: 0.073
- diameter of the inhibition zone (DIZ) (Staphylococcus aureus [4]): 12 mm
- Activity_index (Staphylococcus aureus [5]): 55%

SMILES: CC(C)C(C(=O)NC(C)(C)C)N(Cc1ccccc1)C(=O)c1ccccc1[Se][Se]c1ccccc1C(=O)N(Cc1ccccc1)C(C(=O)NC(C)(C)C)C(C)C (stereo not drawn)
- IC50 (HepG2; hepg2): Not Active
- Activity [1]: Not Active
- Activity [2]: Active
- OD [3]: 0.073

SMILES: N#C[Se]c1ccc(NC(=O)/C=C\C(=O)O)cc1
- IC50 (HepG2; [8]): 5 µM
- Activity [1]: Active
- OD [3]: 0.051
- diameter of the inhibition zone (DIZ) (Staphylococcus aureus [4]): 16 mm
- Activity_index (Staphylococcus aureus [5]): 73%
- diameter of the inhibition zone (DIZ) (Candida albicans): 27 mm

SMILES: N#C[Se]c1ccc(N2C(=O)C=CC2=O)cc1
- IC50 (HepG2; [8]): 0.6 µM
- Activity [1]: Not Active
- Activity [2]: Active
- OD [3]: 0.082

SMILES: N#C[Se]c1ccc(NC(=O)CCC(=O)O)cc1
- IC50 (HepG2; hepg2): Not Active
- Activity [1]: Active
- OD [3]: 0.053
- diameter of the inhibition zone (DIZ) (Staphylococcus aureus [4]): 15 mm
- Activity_index (Staphylococcus aureus [5]): 68%

SMILES: N#C[Se]c1ccc(N2C(=O)CCC2=O)cc1
- IC50 (HepG2; hepg2): Not Active
- Activity [1]: Not Active
- OD [3]: 0.065
- diameter of the inhibition zone (DIZ) (Staphylococcus aureus [4]): 21 mm
- Activity_index (Staphylococcus aureus [5]): 95%
- diameter of the inhibition zone (DIZ) (Candida albicans): 28 mm

SMILES: N#C[Se]c1ccc(NC(=O)CCCC(=O)O)cc1
- IC50 (HepG2; [8]): 7 µM
- Activity [1]: Not Active
- Activity [2]: Active
- OD [3]: 0.068
- diameter of the inhibition zone (DIZ) (Staphylococcus aureus [4]): 20 mm
- Activity_index (Staphylococcus aureus [5]): 91%

SMILES: N#C[Se]c1ccc(N2C(=O)CCCC2=O)cc1
- IC50 (HepG2; [8]): 47 µM
- Activity [1]: Not Active
- Activity [2]: Active
- OD [3]: 0.078

SMILES: O=C(O)/C=C\C(=O)Nc1ccc([Se][Se]c2ccc(NC(=O)/C=C\C(=O)O)cc2)cc1
- IC50 (HepG2; [8]): 3 µM
- Activity [1]: Active
- Activity [2]: Active
- OD [3]: 0.089
- diameter of the inhibition zone (DIZ) (Staphylococcus aureus [4]): 21 mm
- Activity_index (Staphylococcus aureus [5]): 95%

SMILES: O=C1C=CC(=O)N1c1ccc([Se][Se]c2ccc(N3C(=O)C=CC3=O)cc2)cc1
- IC50 (HepG2; [8]): 13 µM
- Activity [1]: Active
- Activity [2]: Active
- OD [3]: 0.055
- diameter of the inhibition zone (DIZ) (Escherichia coli [6]): 7 mm
- Activity_index (Escherichia coli [7]): 29%

SMILES: O=C(O)CCC(=O)Nc1ccc([Se][Se]c2ccc(NC(=O)CCC(=O)O)cc2)cc1
- IC50 (HepG2; hepg2): Not Active
- Activity [1]: Active
- Activity [2]: Active
- OD [3]: 0.088
- diameter of the inhibition zone (DIZ) (Staphylococcus aureus [4]): 20 mm
- Activity_index (Staphylococcus aureus [5]): 91%
- diameter of the inhibition zone (DIZ) (Candida albicans): 19 mm

SMILES: O=C1CCC(=O)N1c1ccc([Se][Se]c2ccc(N3C(=O)CCC3=O)cc2)cc1
- IC50 (HepG2; [8]): 14 µM
- Activity [1]: Not Active
- Activity [2]: Active
- OD [3]: 0.074
- diameter of the inhibition zone (DIZ) (Staphylococcus aureus [4]): 14 mm
- Activity_index (Staphylococcus aureus [5]): 64%

SMILES: O=C(O)CCCC(=O)Nc1ccc([Se][Se]c2ccc(NC(=O)CCCC(=O)O)cc2)cc1
- IC50 (HepG2; [8]): 67 µM
- Activity [1]: Active
- Activity [2]: Active
- OD [3]: 0.083
- diameter of the inhibition zone (DIZ) (Staphylococcus aureus [4]): 20 mm
- Activity_index (Staphylococcus aureus [5]): 91%
- diameter of the inhibition zone (DIZ) (Candida albicans): 16 mm

SMILES: O=C1CCCC(=O)N1c1ccc([Se][Se]c2ccc(N3C(=O)CCCC3=O)cc2)cc1
- IC50 (HepG2; [8]): 35 µM
- Activity [1]: Not Active
- Activity [2]: Active
- OD [3]: 0.09
- diameter of the inhibition zone (DIZ) (Staphylococcus aureus [4]): 21 mm
- Activity_index (Staphylococcus aureus [5]): 90%

SMILES: O=c1c2ccccc2[se]n1-c1ccc([Se][Se]c2ccc(-n3[se]c4ccccc4c3=O)cc2)cc1
- IC50 (HepG2; [8]): 40 µM
- Activity [1]: Active
- Activity [2]: Not Active
- OD [3]: 0.06

SMILES: CC1(C)S[C@@H]2[C@H](NC(=O)[C@H](N)c3ccccc3)C(=O)N2[C@H]1C(=O)O [AMPICILLIN]
- diameter of the inhibition zone (DIZ) (Escherichia coli [6]): 24 mm
- diameter of the inhibition zone (DIZ) (Staphylococcus aureus [4]): 22 mm

SMILES: O=C1O[C@H]([C@@H](O)CO)C(O)=C1O [ASCORBIC ACID]
- OD [3]: 0.062

SMILES: Clc1ccccc1C(c1ccccc1)(c1ccccc1)n1ccnc1 [CLOTRIMAZOLE]
- diameter of the inhibition zone (DIZ) (Candida albicans): 28 mm

SMILES: O=c1c2ccccc2[se]n1-c1ccccc1 [EBSELEN]
- Activity [1]: Active
- Activity [2]: Active

SMILES: O=c1[nH]cc(F)c(=O)[nH]1 [FLUOROURACIL]
- IC50 (HepG2; [8]): 8 µM
